Assay results reported in ChEMBL document CHEMBL1131003, “Nonsymmetric P2/P2' cyclic urea HIV protease inhibitors. Structure-activity relationship, bioavailability, and resistance profile of monoindazole-substituted P2 analogues” (J Med Chem, 1998).
One block for each molecule: values may come before it.

What was measured:
MT2 = assay: Antiviral potency evaluated by measuring accumulation of viral RNA transcripts 3 days after infection of MT-2 cells with HIV-1 RF; assay type: functional; conditions: Homo sapiens, MT2, 72 h
[1] = molecular target: Human immunodeficiency virus type 1 protease (Human immunodeficiency virus 1, UniProt Q72874); assay: Inhibitory activity against HIV protease
In short: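 Ki for HIV protease, measured by cleavage of a fluorescent substrate with HPLC analysis, following the earlier method.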

[2] = molecular target: Human immunodeficiency virus type 1 protease (Human immunodeficiency virus 1) (UniProt Q72874); assay: Antiviral activity against ritonavir virus (HIV-1 mutated at 46I/63P/71V/82F/84V and resistant to ritonavir); assay type: functional
In short: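 Mutant HIV-1 viruses carrying protease substitutions seen in ritonavir- or indinavir-treated patient isolates; the ritonavir virus carries 46I/63P/71V/82F/84V. IC90 read from a viral p24 readout, following the earlier method.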

[3] = molecular target: Human immunodeficiency virus type 1 protease (Human immunodeficiency virus 1) (UniProt Q72874); assay: Antiviral activity against mutant virus HIV-1 mutant (84V) strain; assay type: functional
In short: (§1)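 I84V single and I84V/V82F double mutant HIV-1, both from in vitro selection under a cyclic urea inhibitor. IC90 measured by yield reduction assay.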

[4] = molecular target: Human immunodeficiency virus type 1 protease (Human immunodeficiency virus 1) (UniProt Q72874); assay: Antiviral activity against mutant virus HIV-1 mutant (84V/82F) strain; assay type: functional; in short: as §1
[5] = molecular target: Human immunodeficiency virus type 1 protease (Human immunodeficiency virus 1) (UniProt Q72874); assay: Antiviral activity against indinavir virus (HIV-1 mutated at 10R/63P/71V/82T/84V and resistant to indinavir)
[6] = Peak plasma concentration was measured in dogs; assay type: ADME, organism-based, Canis lupus familiaris; conditions: dog

SMILES: COC(=O)Cc1cccc(CN2C(=O)N(Cc3ccc4[nH]ncc4c3)[C@H](Cc3ccccc3)[C@H](O)[C@@H](O)[C@H]2Cc2ccccc2)c1
IC90 (MT2): 32 nM
Ki [1]: 0.11 nM

IC90 (MT2): 138 nM
SMILES: CCNC(=O)c1cccc(CN2C(=O)N(Cc3cccc(C(=O)NCC)c3)[C@H](Cc3ccccc3)[C@H](O)[C@@H](O)[C@H]2Cc2ccccc2)c1

SMILES: O=C1N(Cc2ccc3[nH]ncc3c2)[C@H](CCc2ccccc2)[C@@H](O)[C@@H](Cc2ccccc2)N1Cc1ccc2[nH]ncc2c1
IC90 (MT2): 6 nM
Ki [1]: 0.023 nM

SMILES: Cc1cccc(NC(=O)c2cccc(CN3C(=O)N(Cc4ccc5[nH]ncc5c4)[C@H](Cc4ccccc4)[C@H](O)[C@@H](O)[C@H]3Cc3ccccc3)c2)n1
IC90 (MT2): 3 nM
Ki [1]: 0.04 nM

IC90 (MT2): 3900 nM
SMILES: O=C1N(Cc2ccc3ccccc3c2)[C@H](Cc2ccccc2)[C@H](O)[C@@H](O)[C@@H](Cc2ccccc2)N1Cc1ccc2ccccc2c1

SMILES: Nc1ccc(CN2C(=O)N(Cc3ccc4[nH]ncc4c3)[C@H](Cc3ccccc3)[C@H](O)[C@@H](O)[C@H]2Cc2ccccc2)cc1-c1cc[nH]n1
IC90 mutant/IC90 WT [2]: 2.1
IC90 mutant/IC90 WT [3]: 2.2
IC90 mutant/IC90 WT [4]: 20
IC90 (MT2): 22 nM
Ki [1]: 0.025 nM

IC90 (MT2): 35 nM
SMILES: NC(=O)c1cccc(CN2C(=O)N(Cc3cccc(C(N)=O)c3)[C@H](Cc3ccccc3)[C@H](O)[C@H]2CCc2ccccc2)c1

SMILES: O=C(Nc1ncc[nH]1)c1cccc(CN2C(=O)N(Cc3cccc(C(=O)Nc4ncc[nH]4)c3)[C@H](Cc3ccccc3)[C@H](O)[C@@H](O)[C@H]2Cc2ccccc2)c1
IC90 mutant/IC90 WT [2]: 0.2
IC90 mutant/IC90 WT [5]: 0.4
IC90 mutant/IC90 WT [3]: 0.7
IC90 mutant/IC90 WT [4]: 0.7
IC90 (MT2): 60 nM

SMILES: O=C1N(Cc2cccc(Cn3ccnn3)c2)[C@H](Cc2ccccc2)[C@H](O)[C@@H](O)[C@@H](Cc2ccccc2)N1Cc1ccc2[nH]ncc2c1
IC90 (MT2): 30 nM
Ki [1]: 0.11 nM

SMILES: O=C(Cc1ccccn1)c1cccc(CN2C(=O)N(Cc3ccc4[nH]ncc4c3)[C@H](Cc3ccccc3)[C@H](O)[C@@H](O)[C@H]2Cc2ccccc2)c1
IC90 mutant/IC90 WT [2]: 10
IC90 mutant/IC90 WT [3]: 1
Cmax [6]: 700 nM
IC90 mutant/IC90 WT [4]: 5
IC90 (MT2): 15 nM
Ki [1]: 0.073 nM

SMILES: Nc1ccc(CN2C(=O)N(Cc3ccc4[nH]ncc4c3)[C@H](Cc3ccccc3)[C@H](O)[C@@H](O)[C@H]2Cc2ccccc2)cc1-n1nccn1
IC90 (MT2): 12 nM
Ki [1]: 0.059 nM

SMILES: Nc1ccc(CN2C(=O)N(Cc3ccc4[nH]ncc4c3)[C@H](Cc3ccccc3)[C@H](O)[C@@H](O)[C@H]2Cc2ccccc2)cc1-n1cncn1
IC90 mutant/IC90 WT [2]: 9
IC90 mutant/IC90 WT [3]: 1
Cmax [6]: 500 nM
IC90 mutant/IC90 WT [4]: 20
IC90 (MT2): 35 nM
Ki [1]: 0.029 nM

SMILES: Cc1ccc(CN2C(=O)N(Cc3ccc4[nH]ncc4c3)[C@H](Cc3ccccc3)[C@H](O)[C@@H](O)[C@H]2Cc2ccccc2)cc1N
IC90 (MT2): 15 nM
Ki [1]: 0.05 nM

IC90 (MT2): 550 nM
SMILES: O=C1N[C@H](Cc2ccccc2)[C@H](O)[C@@H](O)[C@@H](Cc2ccccc2)N1Cc1ccc2[nH]ncc2c1

SMILES: O=C(Cn1cccn1)c1cccc(CN2C(=O)N(Cc3ccc4[nH]ncc4c3)[C@H](Cc3ccccc3)[C@H](O)[C@@H](O)[C@H]2Cc2ccccc2)c1
IC90 (MT2): 15 nM
Ki [1]: 0.063 nM

SMILES: O=C(Cn1cncn1)c1cccc(CN2C(=O)N(Cc3ccc4[nH]ncc4c3)[C@H](Cc3ccccc3)[C@H](O)[C@@H](O)[C@H]2Cc2ccccc2)c1
Cmax [6]: 150 nM
IC90 (MT2): 51 nM
Ki [1]: 0.022 nM

SMILES: O=C1N(Cc2cccc(Cn3nccn3)c2)[C@H](Cc2ccccc2)[C@H](O)[C@@H](O)[C@@H](Cc2ccccc2)N1Cc1ccc2[nH]ncc2c1
IC90 (MT2): 32 nM
Ki [1]: 0.081 nM

SMILES: O=C1N(Cc2cccc(CCO)c2)[C@H](Cc2ccccc2)[C@H](O)[C@@H](O)[C@@H](Cc2ccccc2)N1Cc1ccc2[nH]ncc2c1
IC90 (MT2): 17 nM
Ki [1]: 0.05 nM

IC90 (MT2): 2.8 nM
SMILES: O=C(Nc1ccccn1)c1cccc(CN2C(=O)N(Cc3cccc(C(=O)Nc4ccccn4)c3)[C@H](Cc3ccccc3)[C@H](O)[C@@H](O)[C@H]2Cc2ccccc2)c1

SMILES: NC(=O)c1cc(CN2C(=O)N(Cc3ccc4[nH]ncc4c3)[C@H](Cc3ccccc3)[C@H](O)[C@@H](O)[C@H]2Cc2ccccc2)ccc1F
IC90 (MT2): 14 nM
Ki [1]: 0.018 nM

IC90 (MT2): 5.1 nM
SMILES: O=C(Nc1nc2ccccc2[nH]1)c1cccc(CN2C(=O)N(Cc3cccc(C(=O)Nc4nc5ccccc5[nH]4)c3)[C@H](Cc3ccccc3)[C@H](O)[C@@H](O)[C@H]2Cc2ccccc2)c1

SMILES: O=C(Cc1cccs1)c1cccc(CN2C(=O)N(Cc3ccc4[nH]ncc4c3)[C@H](Cc3ccccc3)[C@H](O)[C@@H](O)[C@H]2Cc2ccccc2)c1
IC90 (MT2): 18 nM
Ki [1]: 0.23 nM

IC90 (MT2): 709 nM
SMILES: NC(=O)c1cccc(CN2C(=O)N(Cc3cccc(C(N)=O)c3)[C@H](Cc3ccccc3)[C@H](O)[C@@H](O)[C@H]2Cc2ccccc2)c1

IC90 (MT2): 49 nM
SMILES: N=C(NO)c1cccc(CN2C(=O)N(Cc3cccc(/C(N)=N/O)c3)[C@H](CCc3ccccc3)[C@@H](O)[C@H]2Cc2ccccc2)c1

SMILES: Nc1ccc(CN2C(=O)N(Cc3ccc4[nH]ncc4c3)[C@H](Cc3ccccc3)[C@H](O)[C@@H](O)[C@H]2Cc2ccccc2)cc1-n1cccn1
IC90 mutant/IC90 WT [2]: 70
IC90 mutant/IC90 WT [3]: 3.3
IC90 mutant/IC90 WT [4]: 50
IC90 (MT2): 6 nM
Ki [1]: 0.045 nM

SMILES: Nc1ccc(CN2C(=O)N(Cc3ccc4[nH]ncc4c3)[C@H](Cc3ccccc3)[C@H](O)[C@@H](O)[C@H]2Cc2ccccc2)cc1F
IC90 (MT2): 7 nM
Ki [1]: 0.036 nM

SMILES: O=C1N(Cc2cccc(NCc3nc4ccccc4[nH]3)c2)[C@H](Cc2ccccc2)[C@H](O)[C@@H](O)[C@@H](Cc2ccccc2)N1Cc1ccc2[nH]ncc2c1
IC90 mutant/IC90 WT [3]: 1
IC90 mutant/IC90 WT [4]: 3
IC90 (MT2): 63 nM
Ki [1]: 0.016 nM

SMILES: O=C1N(Cc2cccc(Cn3cccn3)c2)[C@H](Cc2ccccc2)[C@H](O)[C@@H](O)[C@@H](Cc2ccccc2)N1Cc1ccc2[nH]ncc2c1
IC90 (MT2): 46 nM
Ki [1]: 0.17 nM

IC90 (MT2): 7 nM
SMILES: O=C1N(Cc2ccc3[nH]ncc3c2)[C@H](Cc2ccccc2)[C@H](O)[C@@H](O)[C@@H](Cc2ccccc2)N1Cc1ccc2[nH]ncc2c1

IC90 (MT2): 81 nM
SMILES: CNC(=O)c1cccc(CN2C(=O)N(Cc3cccc(C(=O)NC)c3)[C@H](Cc3ccccc3)[C@H](O)[C@@H](O)[C@H]2Cc2ccccc2)c1

SMILES: O=C(Cn1nccn1)c1cccc(CN2C(=O)N(Cc3ccc4[nH]ncc4c3)[C@H](Cc3ccccc3)[C@H](O)[C@@H](O)[C@H]2Cc2ccccc2)c1
IC90 (MT2): 15 nM
Ki [1]: 0.046 nM

IC90 (MT2): 4.2 nM
SMILES: O=C(Nc1nccs1)c1cccc(CN2C(=O)N(Cc3cccc(C(=O)Nc4nccs4)c3)[C@H](Cc3ccccc3)[C@H](O)[C@@H](O)[C@H]2Cc2ccccc2)c1

SMILES: Cc1ccc(NC(=O)c2cccc(CN3C(=O)N(Cc4ccc5[nH]ncc5c4)[C@H](Cc4ccccc4)[C@H](O)[C@@H](O)[C@H]3Cc3ccccc3)c2)nc1
Cmax [6]: < 50 nM
IC90 (MT2): 4 nM
Ki [1]: 0.048 nM

SMILES: O=C1N(Cc2cccc(NCc3nc4ccccc4s3)c2)[C@H](Cc2ccccc2)[C@H](O)[C@@H](O)[C@@H](Cc2ccccc2)N1Cc1ccc2[nH]ncc2c1
IC90 mutant/IC90 WT [2]: 25
IC90 mutant/IC90 WT [3]: 3.3
IC90 mutant/IC90 WT [4]: 20
IC90 (MT2): 5 nM
Ki [1]: 0.059 nM

SMILES: Nc1ccc(CN2C(=O)N(Cc3ccc4[nH]ncc4c3)[C@H](Cc3ccccc3)[C@H](O)[C@@H](O)[C@H]2Cc2ccccc2)cc1-n1ccnn1
IC90 (MT2): 38 nM
Ki [1]: 0.034 nM

SMILES: O=C1N(Cc2cccc(O)c2)[C@H](Cc2ccccc2)[C@H](O)[C@@H](O)[C@@H](Cc2ccccc2)N1Cc1ccc2[nH]ncc2c1
IC90 (MT2): 36 nM
Ki [1]: 0.045 nM

SMILES: O=C(Cn1ccnn1)c1cccc(CN2C(=O)N(Cc3ccc4[nH]ncc4c3)[C@H](Cc3ccccc3)[C@H](O)[C@@H](O)[C@H]2Cc2ccccc2)c1
IC90 (MT2): 30 nM
Ki [1]: 0.021 nM

SMILES: O=C(O)c1cccc(CN2C(=O)N(Cc3ccc4[nH]ncc4c3)[C@H](Cc3ccccc3)[C@H](O)[C@@H](O)[C@H]2Cc2ccccc2)c1
IC90 (MT2): 750 nM
Ki [1]: 0.049 nM

SMILES: N=C(NO)c1cccc(CN2C(=O)N(Cc3cccc(/C(N)=N/O)c3)[C@H](Cc3ccccc3)[C@H](O)[C@@H](O)[C@H]2Cc2ccccc2)c1
IC90 mutant/IC90 WT [3]: 1
IC90 mutant/IC90 WT [4]: 0.7
IC90 (MT2): 300 nM
Ki [1]: < 0.01 nM

SMILES: O=C1N(Cc2ccc(F)c(NCc3nc4ccccc4[nH]3)c2)[C@H](Cc2ccccc2)[C@H](O)[C@@H](O)[C@@H](Cc2ccccc2)N1Cc1ccc2[nH]ncc2c1
IC90 (MT2): 30 nM
Ki [1]: 0.028 nM

SMILES: Nc1cc(CN2C(=O)N(Cc3ccc4[nH]ncc4c3)[C@H](Cc3ccccc3)[C@H](O)[C@@H](O)[C@H]2Cc2ccccc2)ccc1F
IC90 (MT2): 14 nM
Ki [1]: 0.018 nM

SMILES: CN(C)c1cccc(CN2C(=O)N(Cc3ccc4[nH]ncc4c3)[C@H](Cc3ccccc3)[C@H](O)[C@@H](O)[C@H]2Cc2ccccc2)c1
IC90 (MT2): 39 nM
Ki [1]: 0.23 nM

SMILES: O=C1N(Cc2cccc(Cn3cncn3)c2)[C@H](Cc2ccccc2)[C@H](O)[C@@H](O)[C@@H](Cc2ccccc2)N1Cc1ccc2[nH]ncc2c1
IC90 (MT2): 35 nM
Ki [1]: 0.054 nM

SMILES: O=C(Nc1ccccn1)c1cccc(CN2C(=O)N(Cc3ccc4[nH]ncc4c3)[C@H](Cc3ccccc3)[C@H](O)[C@@H](O)[C@H]2Cc2ccccc2)c1
IC90 (MT2): 5 nM
Ki [1]: 0.051 nM

SMILES: O=C1N(Cc2cccc(-c3nc[nH]n3)c2)[C@H](Cc2ccccc2)[C@H](O)[C@@H](O)[C@@H](Cc2ccccc2)N1Cc1ccc2[nH]ncc2c1
IC90 mutant/IC90 WT [2]: 3.8
IC90 mutant/IC90 WT [3]: 3.3
IC90 mutant/IC90 WT [4]: 18
IC90 (MT2): 24 nM
Ki [1]: 0.041 nM
